# Bioassay records: PubChem BioAssay, several laboratories
# XBP1 UPR activ: activators of adaptive XBP1 UPR arm, primary screen, cell-based, CHO-XBP1 luciferase reporter, luminescence, uHTS; 330,000 tested, 0.33% active; activation, % at 20 µM; IRE1-XBP1 UPR activation; percent of tunicamycin response, DMSO as zero;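 active = versus positive control, 20 µM dose yields 30% or more activation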;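 note: 100% = tunicamycin at 10 µg/mL and 0% = DMSO only wells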
#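 assay system = CHO-XBP1 luciferase reporter cells | amount = 1000 cells/well | buffer or medium = F12 plus 10% FBS | compound dosing = single point, 20 µM final compound, 1% DMSO | incubation = 16-18 h cell attachment at 37 °C, then 6 h compound exposure | detection = Steady-Glo luminescence read | controls = tunicamycin 10 µg/mL and vehicle-only wells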
# MPTP block: mitochondrial permeability transition pore inhibitors, primary screen, biochemical, isolated mouse mitochondria, absorbance; Ca2+ swelling absorbance, 30 min; inhibition, % at 10 µM; 360,000 tested, 1.4% active; AID 602449, 2012;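 active = inhibition of 50% or more, scaled per plate between neutral and stimulator controls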;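 note: 0% = DMSO wells given calcium and 100% = 1 mM EGTA wells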
# CHOP inhibitor: inhibitors of CHOP promoter induction, primary screen, cell-based, unfolded protein response, luciferase reporter; CHO-K1 CHOP-promoter luciferase, tunicamycin-induced, 15-18 h; 220,000 tested, 3.8% active; inhibition, % at 10 µM;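 active = compounds that reduced the stress-induced luciferase reporter signal by more than about 70% of percent inhibition, limit read from the data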;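 note: 0% = tunicamycin plus vehicle and 100% = wells without tunicamycin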
# aDG glyco up: activators of alpha-DG glycosylation, primary screen, uHTS, Pro5-aDG cells, AlphaScreen; alpha-DG glycosylation AlphaScreen (IIH6); 0% Pro5, 100% B10-LARGE cell signal; activation, % at 10 µM; 360,000 tested, 0.22% active; AID 624168, 2012;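 active = activation of at least 8% versus controls, or a plate z-score of at least 8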;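 note: Pro5 are CHO cells carrying HIG-tagged alpha-DG that lacks glycosylation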
# UPR CHOP act: activators of apoptotic CHOP UPR arm, primary screen, cell-based, CHO-CHOP luciferase reporter, luminescence, uHTS | UPR activation; percent of tunicamycin response over DMSO baseline | activation, % at 10 µM | 330,000 tested, 0.34% active | AID 449763, 2010;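 active = at 10 µM dose, activation of 40% or more, normalized to positive control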;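 note: 100% = tunicamycin at 10 µg/mL and 0% = DMSO alone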
#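 Assay system: CHO cells with stable CHOP pathway luciferase reporter; Buffer or medium: F12 plus 10% serum; Times: 16-18 h cell attachment, then 6 h compound exposure, 37 °C; Signal: luciferase luminescence; Read-out basis: percent activation relative to tunicamycin control; Control set: tunicamycin high control, DMSO low control.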
# NR3A LBD binder: binders of NR3A ligand-binding domain, primary screen, biophysical, differential scanning fluorimetry, uHTS; 340,000 tested, 2.5% active; NR3A LBD differential scanning fluorimetry, Tm shift; 0% = protein alone, 100% = glycine-bound protein; Glutamate receptor ionotropic, NMDA 3A (GRIN3A) ligand-binding domain; Tm shift relative to glycine control, % at 25 µM; AID 1259313, 2017;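 active = melting temperature shift of at least 10% of the positive control shift, at one fixed dose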
# UPR XBP1 confirm: IRE1-XBP1 UPR arm activators, confirmation, cell-based, CHO-XBP1 luciferase reporter, luminescence, single concentration. shares compounds with XBP1 UPR activ. activation, % at 20 µM. 1,000 tested, 63% active;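 active = reporter signal at least 30% of the positive control's activation in two or more of four replicate wells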;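 note: plate controls were DMSO negative control for no effect and tunicamycin 10 µg/mL positive control for full effect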
# MPTP counter: fluorescence retest of MPTP screen hits in isolated mitochondria, single concentration | shares compounds with MPTP block | membrane potential, Rhodamine 123 fluorescence | inhibition, % at 10 µM | 5,000 tested, 78% active; in the data active = inhibition above about 22%;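 note: 0% = DMSO vehicle and 100% = positive control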
# MPTP swell DR: mitochondrial permeability transition pore inhibitors, dose response, biochemical, absorbance, uHTS hits. 780 tested, 58% active. isolated mitochondria swelling. AID 651561, 2012. shares compounds with MPTP block. IC50, µM; in the data active = IC50 below about 20 µM
# MPTP cs DR: fluorescent counter-screen in isolated mitochondria, dose response, counter-screen for MPTP inhibitor project, biochemical, fluorescence, uHTS hits; shares compounds with MPTP block; 780 tested, 49% active; AID 651564, 2012; isolated mitochondria counterscreen, fluorescence read-out; IC50, µM; in the data active = IC50 below about 80 µM
# * hit, by the source's call; · = no result shown. This is a sample that favours compounds with a hit; in the whole collection about 5.6% have one here.
SMILES,XBP1 UPR activ,MPTP block,CHOP inhibitor,aDG glyco up,UPR CHOP act,NR3A LBD binder,UPR XBP1 confirm,MPTP counter,others
O=C(NC1CCCC1)N[C@@H]1C=C[C@@H](CC(=O)N2CCOCC2)O[C@@H]1CO,·,4,·,0,·,·,·,·,
S=C(Nc1ccc(Br)cc1)NC1CCCC1,-2,95*,5,0,6,-3,·,97*,
COc1ccc2nc(C)cc(SCC(=O)N/N=C/c3cccc4ccccc34)c2c1,80*,128*,39,0,27,5,126*,-7,MPTP swell DR=>100;MPTP cs DR=>80
N#C/C(=C/c1ccc(N2CCCC2)c([N+](=O)[O-])c1)c1nc2ccccc2[nH]1,131*,53*,78*,0,12,12*,87*,35*,
O=C(/C=C/c1cc([N+](=O)[O-])ccc1OC(F)F)Nc1cccc([N+](=O)[O-])c1,102*,89*,26,0,8,2,28*,10,MPTP swell DR=8.2*;MPTP cs DR=<2.5*
COc1ccc(C)cc1NCc1cc(=O)oc2cc(-c3ccccc3)c(O)cc12,53*,94*,93*,0,1,20*,10,57*,
COc1ccc(/C(O)=C2/C(=O)C(=O)N(CCN3CCNCC3)C2c2cccc([N+](=O)[O-])c2)cc1 (stereo not given),-3,0,·,0,0,-2,·,·,
CCc1ccc(C2C(C#N)=C(N)SC(N)=C2C#N)cc1,6,74*,30,1,-2,1,·,82*,
CCC(C(=O)OCC(=O)NC(=O)c1ccccc1)c1ccccc1 (stereo not given),-4,-1,·,0,-1,2,·,·,
CCCC(=O)Nc1nc(C)c(-c2csc(Nc3cc(OC)ccc3OC)n2)s1,3,0,51,0,2,0,·,·,
Cc1ccccc1CN(CC(=O)Nc1cccc([N+](=O)[O-])c1)S(=O)(=O)c1ccc(Cl)cc1,1,89*,51,1,0,6,·,80*,
CC1(C)CC(NC(=O)C2CCN(S(=O)(=O)c3ccc(Cl)c(C(F)(F)F)c3)CC2)CC(C)(C)N1,·,4,·,0,·,-2,·,·,
CCOC(=O)C1(CC2CCCCO2)CCN(C(=O)NCc2ccccc2)CC1 (stereo not given),-4,-1,14,0,0,1,·,·,
CCOC(=S)SCC(=O)Nc1nc(-c2ccc(Br)cc2)cs1,93*,80*,82*,0,4,9,164*,75*,
COC/C=C/C1=CC2=CC(=O)C(C)(OC(=O)c3cnc4ccccc4n3)C(=O)C2=CN1C1CCCC1 (stereo not given),0,·,·,·,-1,·,·,·,
CC(C)(C)C(=O)NC(=S)NNC(=O)c1sc2ccccc2c1Cl,35*,61*,110*,1,20,-5,31*,21*,
Clc1ccc2c(c1)C(N1CCNCC1)Cc1ccccc1S2 (stereo not given),63*,83*,79*,-1,5,-2,72*,-7,
O=C(Nc1ccc(Cl)cc1)Nc1ccccc1Sc1ncc([N+](=O)[O-])s1,40*,86*,37,0,12,13*,31*,73*,
